Measured values as given in ChEMBL document CHEMBL4177755, “Combating Drug-Resistant Fungi with Novel Imperfectly Amphipathic Palindromic Peptides” (J Med Chem, 2018).
In brackets after ≈: the same amount, converted by molar mass.

Columns and labels:
[1] = tested on: Escherichia coli; experiment: Antibacterial activity against Escherichia coli ATCC 25922 after 24 hrs; format: functional; details: ATCC 25922, 24 h
Outline: (§1)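 Broth microdilution. Mid-log bacteria in MHB at a final (0.5−1) × 10^5 CFU/mL were mixed with equal volumes of peptide serially diluted in 0.2% BSA. Plates were incubated 24 h at 37 °C and read at A492. MIC is the lowest concentration inhibiting 95% of growth. Each test was repeated at least 3 times.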

[2] = Antibacterial activity against Salmonella pullorum ATCC 7913 after 24 hrs; format: functional, Salmonella enterica subsp. enterica serovar Pullorum; details: Salmonella enterica, ATCC 7913, 24 h; outline: as §1
[3] = tested on: Staphylococcus aureus; experiment: Antibacterial activity against methicillin-resistant Staphylococcus aureus ATCC 4330 after 24 hrs; format: functional; details: ATCC 4330, 24 h
Outline: (§2)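 Modified NCCLS broth microdilution. Mid-log bacteria at (0.5−1) × 10^5 CFU/mL in MHB were mixed 1:1 with peptide serially diluted in 0.2% BSA and incubated 24 h at 37 °C. Absorbance was read at 492 nm; MIC is the lowest concentration inhibiting 95% of growth. At least 3 repeats.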

[4] = tested on: Staphylococcus epidermidis; experiment: Antibacterial activity against Staphylococcus epidermidis ATCC 12228 after 24 hrs; format: functional; details: ATCC 12228, 24 h; outline: as §1
[5] = tested on: Staphylococcus aureus; experiment: Antibacterial activity against Staphylococcus aureus ATCC 25923 after 24 hrs; format: functional; details: ATCC 25923, 24 h; outline: as §2
[6] = tested on: Staphylococcus aureus; experiment: Bactericidal activity against methicillin-resistant Staphylococcus aureus ATCC 4330; format: functional; details: read-out: MBC99.9
Outline: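 Bacteria at (0.5−1) × 10^5 CFU/mL in MHB were exposed to serially diluted peptide (0.2% BSA) for 24 h at 37 °C, then 50 μL aliquots were plated on agar overnight. MBC is the lowest concentration killing >99.9% of cells. At least 3 repeats.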

[7] = tested on: Staphylococcus aureus; experiment: Bactericidal activity against Staphylococcus aureus ATCC 25923; format: functional; details: read-out: MBC99.9
Outline: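 Wells from the 24 h, 37 °C MHB microdilution plates (bacteria at a final (0.5−1) × 10^5 CFU/mL; peptide diluted in 0.2% BSA) were plated on agar and incubated overnight. MBC is the lowest concentration killing >99.9% of cells. Each test was reproduced at least 3 times.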

[8] = tested on: Candida albicans; experiment: Antifungal activity against Candida albicans cgmcc 2.2086 after 48 hrs by broth microdilution method; format: functional; details: cgmcc 2.2086, 48 h
Outline: (§3)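 Modified CLSI M27-A2 broth microdilution. Yeast at (0.5−1) × 10^3 CFU/mL in MOPS-buffered RPMI 1640 was mixed 1:1 with peptide serially diluted in 0.2% BSA and incubated 48 h at 28 °C. Absorbance was read at 492 nm; MIC is the lowest concentration inhibiting 95% of growth. Triplicate, three biological replicates.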

[9] = tested on: Candida albicans; experiment: Antifungal activity against Candida albicans SP3931 after 48 hrs by broth microdilution method; format: functional; details: SP3931, 48 h; outline: as §3
[10] = tested on: Candida albicans; experiment: Antifungal activity against Candida albicans SP3903 after 48 hrs by broth microdilution method; format: functional; details: SP3903, 48 h; outline: as §3
[11] = tested on: Candida albicans; experiment: Antifungal activity against Candida albicans SP3876 after 48 hrs by broth microdilution method; format: functional; details: SP3876, 48 h; outline: as §3
[12] = tested on: Candida albicans; experiment: Antifungal activity against Candida albicans isolated from alveolar fluid after 48 hrs by broth microdilution method; format: functional; outline: as §3
[13] = tested on: Candida albicans; experiment: Antifungal activity against fluconazole-resistant Candida albicans 56452 after 48 hrs by broth microdilution method; format: functional; details: Candida albicans, 56452, 48 h; outline: as §3
[14] = tested on: Candida albicans; experiment: Antifungal activity against fluconazole-resistant Candida albicans 17546 after 48 hrs by broth microdilution method; format: functional; details: Candida albicans, 17546, 48 h; outline: as §3
[15] = tested on: Candida tropicalis; experiment: Antifungal activity against Candida tropicalis cgmcc 2.1975 after 48 hrs by broth microdilution method; format: functional; details: cgmcc 2.1975, 48 h
Outline: (§4)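 Modified CLSI M27-A2 broth microdilution. Yeast were suspended in MOPS-buffered RPMI 1640 at a final (0.5−1) × 10^3 CFU/mL and mixed 1:1 with peptide serially diluted in 0.2% BSA. Plates were incubated 48 h at 28 °C and read at A492. MIC is the lowest concentration giving 95% inhibition. Run in triplicate with three biological replicates.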

[16] = tested on: Pichia kudriavzevii; experiment: Antifungal activity against Candida krusei cgmcc 2.1857 after 48 hrs by broth microdilution method; format: functional; details: cgmcc 2.1857, 48 h; outline: as §4
[17] = tested on: Candida albicans; experiment: Fungicidal activity against Candida albicans cgmcc 2.2086 after 96 hrs; format: functional; details: cgmcc 2.2086, 96 h, read-out: MFC99.9
Outline: (§5)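 After the 48 h, 28 °C broth microdilution in MOPS-buffered RPMI 1640 (inoculum (0.5−1) × 10^3 CFU/mL), 50 μL from each well was plated on YM agar for a further 48 h at 28 °C. MFC is the lowest concentration killing at least 99.9% of cells. Triplicate, three biological replicates.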

[18] = tested on: Candida albicans; experiment: Fungicidal activity against Candida albicans SP3931 after 96 hrs; format: functional; details: SP3931, 96 h, read-out: MFC99.9; outline: as §5
[19] = tested on: Candida albicans; experiment: Fungicidal activity against Candida albicans isolated from alveolar fluid after 96 hrs; format: functional; details: read-out: MFC99.9; outline: as §5
[20] = tested on: Candida albicans; experiment: Fungicidal activity against fluconazole-resistant Candida albicans 56452 after 96 hrs; format: functional; details: Candida albicans, 56452, 96 h; read-out: MFC99.9; outline: as §5
[21] = tested on: Candida albicans; experiment: Fungicidal activity against Candida albicans 14936 after 96 hrs; format: functional; details: Candida albicans, 14936, 96 h; read-out: MFC99.9; outline: as §5
[22] = tested on: Candida tropicalis; experiment: Fungicidal activity against Candida tropicalis cgmcc 2.1975 after 96 hrs; format: functional; details: cgmcc 2.1975, 96 h, read-out: MFC99.9
Outline: (§6)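 Wells from the 48 h, 28 °C RPMI 1640/MOPS microdilution plates were plated on YM agar and incubated a further 48 h at 28 °C. MFC is the lowest concentration killing at least 99.9% of cells. Run in triplicate with three biological replicates.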

[23] = tested on: Pichia kudriavzevii; experiment: Fungicidal activity against Candida krusei cgmcc 2.1857 after 96 hrs; format: functional; details: cgmcc 2.1857, 96 h, read-out: MFC99.9; outline: as §6
[24] = tested on: Candida albicans; experiment: Antifungal activity against Candida albicans cgmcc 2.2086 in presence of MgCl2 by broth dilution method; format: functional
[25] = tested on: Candida albicans; experiment: Antifungal activity against Candida albicans 58288 after 48 hrs by broth microdilution method; format: functional; details: Candida albicans, 58288, 48 h; outline: as §3
[26] = Cytotoxicity against mouse RAW264.7 cells assessed as cell viability at 2 to 64 uM after 24 hrs by MTT assay relative to control; format: cell-based; details: read-out: Activity
Outline: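 MTT viability assay. RAW264.7 or HEK293T cells at (1.0−2.0) × 10^5 per well were exposed to a peptide concentration series for 24 h at 37 °C in 5% CO2. MTT was then added at 0.5 mg/mL final for 4 h; formazan was dissolved in DMSO and read at 570 nm. Results average three independent trials.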

[27] = tested on: Escherichia coli; experiment: Antibacterial activity against Escherichia coli ATCC 25922 after 18 hrs in presence of KCl by broth dilution method; format: functional; details: ATCC 25922, 18 h
[28] = tested on: Escherichia coli; experiment: Antibacterial activity against Escherichia coli ATCC 25922 after 18 hrs in presence of NH4Cl by broth dilution method; format: functional; details: ATCC 25922, 18 h
[29] = tested on: Escherichia coli; experiment: Antibacterial activity against Escherichia coli ATCC 25922 after 18 hrs in presence of MgCl2 by broth dilution method; format: functional; details: ATCC 25922, 18 h
[30] = tested on: Escherichia coli; experiment: Antibacterial activity against Escherichia coli ATCC 25922 after 18 hrs in presence of ZnCl2 by broth dilution method; format: functional; details: ATCC 25922, 18 h

Row | Compound | MIC95 [1] [µM] | MIC95 [2] [µM] | MIC95 [3] [µM] | MIC95 [4] [µM] | MIC95 [5] [µM] | MBC [6] [µM] | MBC [7] [µM] | MIC95 [8] [µM] | MIC95 [9] [µM] | MIC95 [10] [µM] | MIC95 [11] [µM] | MIC95 [12] [µM] | MIC95 [13] [µM] | MIC95 [14] [µM] | MIC95 [15] [µM] | MIC95 [16] [µM] | MFC [17] [µM] | MFC [18] [µM] | MFC [19] [µM] | MFC [20] [µM] | further results
1 | CC[C@H](C)[C@H](NC(=O)CN)C(=O)NCC(=O)N[C@@H](C)C(=O)N[C@H](C(=O)N[C@@H](CC(C)C)C(=O)N[C@@H](CCCCN)C(=O)N[C@H](C(=O)N[C@@H](CC(C)C)C(=O)N[C@H](C(=O)N[C@H](C(=O)NCC(=O)N[C@@H](CC(C)C)C(=O)N1CCC[C@H]1C(=O)N[C@@H](C)C(=O)N[C@@H](CC(C)C)C(=O)N[C@H](C(=O)N[C@@H](CO)C(=O)N[C@@H](Cc1c[nH]c2ccccc12)C(=O)N[C@H](C(=O)N[C@@H](CCCCN)C(=O)N[C@@H](CCCNC(=N)N)C(=O)N[C@@H](CCCCN)C(=O)N[C@@H](CCCNC(=N)N)C(=O)N[C@@H](CCC(N)=O)C(=O)N[C@@H](CCC(N)=O)C(N)=O)[C@@H](C)CC)[C@@H](C)CC)[C@@H](C)O)[C@@H](C)O)C(C)C)C(C)C [MELITTIN] | 2 (≈ 5.69 µg/mL) | 2 (≈ 5.69 µg/mL) | 1 (≈ 2.85 µg/mL) | 0.5 (≈ 1.42 µg/mL) | 4 (≈ 11.4 µg/mL) | 1 (≈ 2.85 µg/mL) | 4 (≈ 11.4 µg/mL) | 4 (≈ 11.4 µg/mL) | 8 (≈ 22.8 µg/mL) | 4 (≈ 11.4 µg/mL) | 4 (≈ 11.4 µg/mL) | 4 (≈ 11.4 µg/mL) | 8 (≈ 22.8 µg/mL) | 8 (≈ 22.8 µg/mL) | 4 (≈ 11.4 µg/mL) | 2 (≈ 5.69 µg/mL) | 8 (≈ 22.8 µg/mL) | 8 (≈ 22.8 µg/mL) | 4 (≈ 11.4 µg/mL) | 8 (≈ 22.8 µg/mL) | MFC [21]: 8 µM (≈ 22.8 µg/mL); MFC [22]: 8 µM (≈ 22.8 µg/mL); MFC [23]: 4 µM (≈ 11.4 µg/mL); MIC [24]: 4 µM; MIC95 [25]: 4 µM (≈ 11.4 µg/mL)
2 | H-FFRRFRRFF-NH2 | 8 | 32 | 4 | 4 | 4 | 4 | 8 | 16 | 16 | 16 | 16 | 16 | 16 | 4 | 4 | 4 | 32 | 32 | 32 | 16 | viability at 24 h, up to 64 µM [26]: 70 to 80%; MFC [21]: 32 µM; MFC [22]: 8 µM; MFC [23]: 4 µM; MIC [27]: 8 µM; MIC [28]: 8 µM; MIC [29]: 8 µM; MIC [30]: 8 µM; MIC [24]: 16 µM; MIC95 [25]: 16 µM
3 | H-RWWRRWRRWWR-NH2 | 16 | 4 | 4 | 4 | 8 | 8 | 16 | 4 | 8 | 2 | 2 | 4 | 8 | 4 | 2 | 2 | 8 | 16 | 8 | 8 | MFC [21]: 4 µM; MFC [22]: 4 µM; MFC [23]: 4 µM; MIC [27]: 16 µM; MIC [28]: 16 µM; MIC [29]: 8 µM; MIC [30]: 16 µM; MIC [24]: 8 µM; MIC95 [25]: 2 µM
4 | H-WWRRWRRWW-NH2 | 8 | 8 | 4 | 4 | 4 | 4 | 8 | 8 | 16 | 4 | 4 | 8 | 8 | 2 | 4 | 4 | 16 | 32 | 16 | 8 | MFC [21]: 8 µM; MFC [22]: 8 µM; MFC [23]: 4 µM; MIC [27]: 8 µM; MIC [28]: 8 µM; MIC [29]: 4 µM; MIC [30]: 16 µM; MIC [24]: 8 µM; MIC95 [25]: 8 µM
